Compound activity (PubChem BioAssay)
Most compounds without a hit are left out; they make up all but 2.1% or so of the library.
SMARCA2 activ – SMARCA2 (BRM) function activators, primary screen, cell-based, luminescence, high throughput | MG213 cells, MMTV-luciferase reporter, dexamethasone, overnight | activation, % at 9.1 µM | 370,000 compounds, 1% hits | AID 652017, 2013; in the data active means activation above about 7.8%;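 further: 0% = vehicle wells and 100% = reference activator wells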
CFTR F508del cor – F508del CFTR correction, initial screen, CFBE line, single point; CFBE cells, YFP halide quenching; stimulated with forskolin plus potentiator P3; % fluorescence drop versus neutral controls; activity (quench increase), % at 7.58 µM; 350,000 compounds, 0.36% hits;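 active means mean added fluorescence quench of at least 8% versus neutral control, with both replicates also reaching 8%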;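 further: cells transiently co-express mutant CFTR-F508del with the halide-sensitive YFP; corrector assay measuring rescue of mutant channel to the surface after 24 h compound exposure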
MC4R antag cAMP – MC4R antagonists of cAMP signaling, primary screen, cell-based, TR-FRET, antagonist arm of biased-ligand search; Melanocortin receptor 4 (Homo sapiens), P32245; MC4R-expressing cells, MTII-stimulated cAMP, LANCE TR-FRET; inhibition, % at 6.5 µM; 360,000 compounds, 0.48% hits; AID 540295, 2011;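 active means inhibition above its plate's cutoff, the mean of tested wells on that plate plus 3 SD, cut at about 29% in these data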;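 further: 0% = Melanotan II alone and 100% = Melanotan II plus saturating MCL0020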
Target sequence (P32245 whole entry, looked up): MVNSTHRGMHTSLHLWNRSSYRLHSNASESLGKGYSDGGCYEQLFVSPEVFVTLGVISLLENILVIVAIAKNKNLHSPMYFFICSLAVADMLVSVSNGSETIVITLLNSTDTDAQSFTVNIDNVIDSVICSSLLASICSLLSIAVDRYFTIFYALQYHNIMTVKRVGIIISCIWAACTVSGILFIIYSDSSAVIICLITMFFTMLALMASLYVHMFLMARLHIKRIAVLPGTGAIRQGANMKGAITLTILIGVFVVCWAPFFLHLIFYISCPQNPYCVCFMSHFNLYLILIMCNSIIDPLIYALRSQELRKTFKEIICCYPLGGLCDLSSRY
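system = U2OS cells with stable human MC4R expression | also added = Melanotan II challenge after compound preincubation | dosing = one concentration, 6.5 µM nominal | incubation = compound 30 min, challenge 1 h, detection 1 h | measured by = TR-FRET with Eu-cAMP and labeled anti-cAMP, 671 nm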
MC4R ag barr – MC4R agonists recruiting beta-arrestin, primary screen, cell-based, luminescence, agonist arm of biased-ligand search. Melanocortin receptor 4 (Homo sapiens), P32245. U2OS MC4R beta-arrestin complementation; percent of melanotan II response, DMSO zero. activation, % at 8.9 µM. 360,000 compounds, 0.98% hits. AID 540308, 2011;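 active means activation above a per-plate cutoff, the mean activation of sample wells on that plate plus 3 SD, cut at about 8% in these data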
SMARCA2 act conf – SMARCA2 (BRM) function activators, confirmation, cell-based, luminescence, triplicate; shares compounds with SMARCA2 activ; MG213 cells, MMTV-luciferase with dexamethasone, overnight; MG213 cells expressing E1A, Rb sequestered; DMSO wells 0%, reference activator 100%; AID 652260, 2013; activation, % at 9.1 µM; 3,500 compounds, 30% hits;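 active means activation above its plate's cutoff, the mean activation of tested wells plus 3 SD, cut at about 7.9% in these data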
GAL4-VP16 Luc – GAL4-VP16 luciferase reporter activation, counter-screen for SMARCA2 (BRM) activator project, cell-based, pG5luc, luminescence, high throughput; shares compounds with SMARCA2 activ; HEK293 GAL4-VP16 pG5luc reporter; scaled: DMSO wells 0%, SAHA wells 100%; activation, % at 9.1 µM; 3,500 compounds, 41% hits;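 active means activation above the solvent-only control well mean plus 3 SD, averaged across control plates, cut at about 5.2% in these data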
* hit, by the source's call; x = not tested or not shown.

SMILES	SMARCA2 activ	CFTR F508del cor	MC4R antag cAMP	MC4R ag barr	SMARCA2 act conf	GAL4-VP16 Luc
C[C@H]1CN([C@@H](C)CO)C(=O)c2cccc(NC(=O)NC3CCCCC3)c2O[C@@H]1CN(C)CC1CCCCC1	x	1	x	x	x	x
COc1ccc(N2CC(C(=O)Nc3cccc(C)n3)CC2=O)cc1 (configuration not stated)	8.0*	-1	3	-1	1	2
O/N=C(/CCc1ccccc1)c1ccc2c(c1)OCCO2	12*	-3	-4	1	12*	12*
CCC(=O)Nc1cc2c(cc1Cl)-c1ccccc1C2	9.5*	2	-4	-2	3	5
COc1cc(/C=C2\C(=N)N3N=C(S(C)(=O)=O)SC3=NC2=O)cc(OC)c1OCCOc1ccc(C)cc1	0	-4	17	-2	x	x
O=C(/C=C/c1ccco1)NC(=S)Nc1cccc(C(=O)O)c1	8.4*	-2	6	-1	6	1
O=C(CNC(=O)c1ccc(Br)cc1)N/N=C/c1cccnc1	10*	-1	0	-3	1	1
CC1=C(C(=O)Nc2ccccn2)C(c2ccc(N(C)C)cc2)n2ncnc2N1 (configuration not stated)	8.1*	-2	1	-1	1	-1
CC(=O)Oc1ccc2c(=O)c(-c3ccccc3)coc2c1	10*	3	-9	0	3	5.6*
C=CCN(CC=C)C(=S)NC(=O)c1ccc(-c2ccccc2)cc1	8.0*	x	6	-4	-6	1
O=C(CCCc1ccccn1)c1ccc(-c2ccccc2)cc1	8.6*	4	10	1	4	6.4*
Cc1cc(C(=O)Nc2ccccc2)oc1C	9.0*	x	-1	4	4	11*
COc1ccc(Br)c(C(=O)Nc2nc3ccccc3[nH]2)c1	8.8*	-1	-4	0	7.8*	2
Cc1cccc(C)c1NC(=O)c1c[nH]c2ccccc12	13*	-5	2	-1	8.7*	9.4*
Cc1nc(N)sc1-c1csc(Nc2ncccn2)n1	56*	1	17	0	106*	13*
Cc1ccc(CSc2nnc(-c3ccc(NS(=O)(=O)c4ccccc4)cc3)o2)cc1	11*	x	14	-2	-2	-1
O=C(Nc1cccc(F)c1)Nc1ccc2c(c1)CCC2	8.8*	0	14	7	9.8*	6.5*
C(=N\N=C\c1cccnc1)/c1cccnc1	x	x	-3	-2	x	x
CCN1CCN(C(=O)c2cc(-c3cccnc3)nc3ccc(Br)cc23)CC1	-2	x	6	-2	x	x
COC(=O)[C@]12C[C@H](CC(=O)N3CCOCC3)C(=O)N(Cc3ccco3)C1=C[C@H](C(C)C)O[C@@H]2C1CC1	9.6*	x	x	x	0	3
Cn1ccnc1SCC(=O)N1CCc2ccccc21	8.2*	-3	0	-3	11*	8.7*
C[C@@H](NC(=O)C[C@H]1CC[C@@H](NC(=O)c2cccnc2)[C@H](CO)O1)c1ccccc1	x	0	x	x	x	x
CC(=O)c1cccc(NC(=O)c2ccc3ccccc3c2)c1	3	-4	4	0	x	x
CN1CCN(CCCNC(=O)c2ccc(/C=C3\Oc4ccccc4N(Cc4ccccc4F)C3=O)cc2)CC1	7	-4	3	6	x	x
COc1cccc(/C=N/N=C(\N)c2nonc2N)c1O	8.6*	0	-3	-1	7	12*
SMILES	SMARCA2 activ	CFTR F508del cor	MC4R antag cAMP	MC4R ag barr	SMARCA2 act conf	GAL4-VP16 Luc
O=C1CNC(=S)N1c1nc2ccccc2s1	28*	-4	1	-1	10*	3
O=C(C[C@@H]1CC[C@@H]2[C@H](COC[C@@H](O)CN2S(=O)(=O)c2ccccc2)O1)N1CCOCC1	x	-1	x	x	x	x
CC(C)NC(=O)Nc1ccc2c(c1)C(=O)N([C@@H](C)CO)C[C@H](C)[C@H](CN(C)C(=O)Nc1cccc3ccccc13)O2	x	0	x	x	x	x
CN1c2ccc(Br)cc2[C@@H]2[C@@H](CCN2S(=O)(=O)c2cccc(F)c2)[C@@H]1CO	x	5	x	x	x	x
CC(C)NC(=O)N(C)C[C@@H]1Oc2ncc(-c3cncnc3)cc2C(=O)N([C@H](C)CO)C[C@@H]1C	x	-1	x	x	x	x
CO[C@@H]1CN(C)C(=O)c2ccc(NC(=O)NC(C)C)cc2OC[C@H](C)N(Cc2ccccc2)C[C@@H]1C	x	2	x	x	x	x
O=C(N[C@H]1CC[C@H](CCNS(=O)(=O)c2ccc(F)cc2)O[C@@H]1CO)c1cnccn1	x	0	x	x	x	x
CSc1ccccc1OCc1cc(C(=O)N2CCSCC2)no1	13*	0	-2	-1	9.6*	10*
C[C@@H]1CN([C@H](C)CO)C(=O)c2cc(NS(=O)(=O)c3ccc(Cl)cc3)ccc2O[C@@H]1CN(C)Cc1ccncc1	x	1	x	x	x	x
CCOc1ccc2nc(NC(=O)c3ccc(OCC4CCCO4)cc3)sc2c1 (configuration not stated)	-4	6	4	1	x	x
CO[C@H]1CN(C)C(=O)c2ccc(NC(=O)C3CC3)cc2OC[C@@H](C)N(Cc2ccc(F)cc2)C[C@H]1C	x	0	x	x	x	x
Cc1ccc(C(=O)N/N=C\c2ccc(OC(=O)c3cccc(F)c3)cc2)cn1	-1	-2	-7	0	x	x
COc1ccc2c3c(n(C)c2c1)[C@H](CO)N(C(=O)CC1CC1)CC31CN(Cc2ccccc2)C1	x	2	x	x	x	x
CN(C)c1ccc(NC(=O)Nc2ccc3c(c2)nnn3C)cc1	20*	2	-9	-1	11*	6.1*
Cc1cc(=O)oc2cc(OCC3CC(c4ccc(Cl)cc4)=NO3)ccc12 (configuration not stated)	2	x	12	0	x	x
COc1cc2c(cc1OC)-c1cc(Nc3ccc(C)cc3)nc(=O)n1CC2	9.9*	3	-21	-1	9.2*	4
CN(CC(=O)NCc1ccncc1)S(=O)(=O)c1ccc(F)cc1	8.3*	-1	1	0	-2	0
COc1ccc2c3c([nH]c2c1)[C@H](CO)N(CC1CC1)CC31CN(C(=O)C2CCOCC2)C1	x	0	x	x	x	x
CCc1ccc(OC(=O)Nc2ccccc2)cc1	10*	-2	11	-1	9.2*	12*
O=C(CCl)Nc1ccc(S(=O)(=O)NC2=NCCCCC2)cc1	-2	3	9	2	x	x
Brc1ccc(-c2nc3ccccc3s2)s1	3	x	17	0	x	x
CC(=O)N/C(=N\c1nc(C)cc(C)n1)Nc1ccccc1Cl	8.3*	-1	4	-2	4	1
CC(=O)Nc1sc2c(c1-c1nc3ccccc3s1)CN(C(C)C)CC2	19*	24*	0	-1	7	-1
COCCNC(=O)C[C@@H]1CC[C@@H]2[C@H](COC[C@@H](O)CN2C(=O)Nc2ccc3c(c2)OCO3)O1	x	-2	x	x	x	x
